Measured values reported in ChEMBL document CHEMBL3808372, “Identification of quinones as novel PIM1 kinase inhibitors” (Bioorg Med Chem Lett, 2016).

What was measured:
[1] = tested on: Tyrosine-protein kinase ABL1 (Homo sapiens), P00519 [E255K]; assay: Inhibition of human ABL1 kinase E255K mutant phosphorylation (229 to 512 amino acid residues) assessed as enzyme activity at 10 uM by KINOMEScan assay; design: scale not given: the % may be the effect or the level left
Procedure, shortened: (§1)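 Competition binding screen on a 100-kinase KINOMEscan panel, compound tested at a single 10 μM concentration. Primary binding read-out expressed as % Ctrl = (test compound signal − positive control signal)/(negative control signal − positive control signal) × 100, with lower values meaning stronger binding.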

[2] = biological target: Atypical kinase COQ8A, mitochondrial (Homo sapiens) (UniProt Q8NI60); assay: Inhibition of full length human ADCK3 expressed in bacterial system assessed as enzyme activity at 10 uM by KINOMEScan assay; design: scale not given: the % may be the effect or the level left
Chain of Atypical kinase COQ8A, mitochondrial (Homo sapiens) (Q8NI60 163-647 limits assumed): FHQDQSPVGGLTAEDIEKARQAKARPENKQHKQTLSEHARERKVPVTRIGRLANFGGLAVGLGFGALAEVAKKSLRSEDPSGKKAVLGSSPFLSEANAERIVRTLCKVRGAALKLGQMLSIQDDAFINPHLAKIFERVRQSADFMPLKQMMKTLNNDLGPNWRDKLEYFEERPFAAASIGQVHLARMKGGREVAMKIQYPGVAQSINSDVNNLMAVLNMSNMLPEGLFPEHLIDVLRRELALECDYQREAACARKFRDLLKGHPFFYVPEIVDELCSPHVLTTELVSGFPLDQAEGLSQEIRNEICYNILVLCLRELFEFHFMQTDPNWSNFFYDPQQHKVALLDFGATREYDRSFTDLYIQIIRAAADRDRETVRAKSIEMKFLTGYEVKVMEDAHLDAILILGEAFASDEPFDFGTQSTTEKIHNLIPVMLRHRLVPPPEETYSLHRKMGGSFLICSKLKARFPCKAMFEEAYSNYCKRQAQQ
Procedure, shortened: (§2)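 Commercial KINOMEscan binding panel of 100 kinases, test compound at 10 μM. Results are primary-screen binding interactions expressed as % Ctrl = (test compound signal − positive control signal)/(negative control signal − positive control signal) × 100. Lower % Ctrl means stronger binding.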

[3] = biological target: Aurora kinase B (Homo sapiens) (UniProt Q96GD4); assay: Inhibition of human AURKB (25 to 303 amino acid residues) assessed as enzyme activity at 10 uM by KINOMEScan assay; design: scale not given: the % may be the effect or the level left; procedure, shortened: as §1
[4] = biological target: Bone morphogenetic protein receptor type-2 (Homo sapiens) (UniProt Q13873); assay: Inhibition of human BMPR2 (179 to 526 amino acid residues) assessed as enzyme activity at 10 uM by KINOMEScan assay; design: scale not given: the % may be the effect or the level left; procedure, shortened: as §1
[5] = biological target: Cyclin-dependent kinase 3 (Homo sapiens) (UniProt Q00526); assay: Inhibition of full length human CDK3 expressed in bacterial system assessed as enzyme activity at 10 uM by KINOMEScan assay; design: scale not given: the % may be the effect or the level left; procedure, shortened: as §1
[6] = biological target: Cyclin-dependent kinase 9 (Homo sapiens) (UniProt P50750); assay: Inhibition of full length human CDK9 expressed in bacterial system assessed as enzyme activity at 10 uM by KINOMEScan assay; design: scale not given: the % may be the effect or the level left; procedure, shortened: as §2
[7] = biological target: Casein kinase I isoform delta (Homo sapiens) (UniProt P48730); assay: Inhibition of full length human CSNK1D expressed in bacterial system assessed as enzyme activity at 10 uM by KINOMEScan assay system assessed as enzyme activity at 10 uM by KINOMEScan assay; design: scale not given: the % may be the effect or the level left; procedure, shortened: as §1
Chain of Casein kinase I isoform delta (Homo sapiens) (P48730 whole entry, looked up, the tested form may be a part, canonical isoform): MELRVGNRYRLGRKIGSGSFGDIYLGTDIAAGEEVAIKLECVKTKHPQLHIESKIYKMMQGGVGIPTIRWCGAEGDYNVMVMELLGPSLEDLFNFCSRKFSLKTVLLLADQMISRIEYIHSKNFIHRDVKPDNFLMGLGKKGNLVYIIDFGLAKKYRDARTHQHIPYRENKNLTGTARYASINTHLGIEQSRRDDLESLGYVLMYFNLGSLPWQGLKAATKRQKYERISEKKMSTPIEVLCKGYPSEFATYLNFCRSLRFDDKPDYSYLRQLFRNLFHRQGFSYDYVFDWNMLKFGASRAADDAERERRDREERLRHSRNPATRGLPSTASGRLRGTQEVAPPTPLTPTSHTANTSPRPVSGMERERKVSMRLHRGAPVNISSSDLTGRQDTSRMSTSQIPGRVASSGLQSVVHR

[8] = biological target: Receptor-type tyrosine-protein kinase FLT3 (Homo sapiens) (UniProt P36888); assay: Inhibition of human FLT3 (646 to 1225 amino acid residues) assessed as enzyme activity at 10 uM by KINOMEScan assay expressed in bacterial system assessed as enzyme activity at 10 uM by KINOMEScan assay; design: scale not given: the % may be the effect or the level left; procedure, shortened: as §1
[9] = biological target: Glycogen synthase kinase-3 beta (Homo sapiens) (UniProt P49841); assay: Inhibition of full length human GSK3B assessed as enzyme activity at 10 uM by KINOMEScan assay; design: scale not given: the % may be the effect or the level left; procedure, shortened: as §1
[10] = biological target: Inhibitor of nuclear factor kappa-B kinase subunit beta (Homo sapiens) (UniProt O14920); assay: Inhibition of full length human IKK-beta assessed as enzyme activity at 10 uM by KINOMEScan assay; design: scale not given: the % may be the effect or the level left; procedure, shortened: as §1
[11] = biological target: Tyrosine-protein kinase JAK2 (Homo sapiens) (UniProt O60674); assay: Inhibition of human JAK2 JH1 catalytic domain (829 to 1132 amino acid residues) assessed as enzyme activity at 10 uM by KINOMEScan assay; design: scale not given: the % may be the effect or the level left; procedure, shortened: as §1
[12] = biological target: Mitogen-activated protein kinase 10 (Homo sapiens) (UniProt P53779); assay: Inhibition of human JNK3 (28 to 422 amino acid residues) assessed as enzyme activity at 10 uM by KINOMEScan assay; design: scale not given: the % may be the effect or the level left; procedure, shortened: as §1
Chain of Mitogen-activated protein kinase 10 (Homo sapiens) (P53779 whole entry, the tested form may be a part): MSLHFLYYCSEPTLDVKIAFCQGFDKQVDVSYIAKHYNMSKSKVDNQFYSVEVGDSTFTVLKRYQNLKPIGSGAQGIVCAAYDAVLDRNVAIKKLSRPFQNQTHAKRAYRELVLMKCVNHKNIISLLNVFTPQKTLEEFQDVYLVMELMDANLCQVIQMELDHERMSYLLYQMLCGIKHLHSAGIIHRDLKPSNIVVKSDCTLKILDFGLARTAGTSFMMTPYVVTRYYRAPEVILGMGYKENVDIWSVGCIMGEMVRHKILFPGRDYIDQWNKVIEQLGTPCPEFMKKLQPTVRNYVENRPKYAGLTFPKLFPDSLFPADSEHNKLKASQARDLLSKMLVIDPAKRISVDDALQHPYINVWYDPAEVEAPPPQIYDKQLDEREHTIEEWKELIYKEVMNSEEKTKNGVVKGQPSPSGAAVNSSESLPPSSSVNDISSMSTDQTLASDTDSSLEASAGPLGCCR

[13] = tested on: Mast/stem cell growth factor receptor Kit (Homo sapiens), P10721 [V559D,T670I]; assay: Inhibition of human KIT V559D/T670I mutant (545 to 952 amino acid residues) expressed in bacterial system assessed as enzyme activity at 10 uM by KINOMEScan assay; design: scale not given: the % may be the effect or the level left; procedure, shortened: as §2
[14] = biological target: Mitogen-activated protein kinase kinase kinase 4 (Homo sapiens) (UniProt Q9Y6R4); assay: Inhibition of human MAP3K4 (1319 to 1608 amino acid residues) expressed in bacterial system assessed as enzyme activity at 10 uM by KINOMEScan assay; design: scale not given: the % may be the effect or the level left; procedure, shortened: as §2
[15] = biological target: MAP/microtubule affinity-regulating kinase 3 (Homo sapiens) (UniProt P27448); assay: Inhibition of full length human MARK3 expressed in bacterial system assessed as enzyme activity at 10 uM by KINOMEScan assay; design: scale not given: the % may be the effect or the level left; procedure, shortened: as §2
[16] = biological target: Dual specificity mitogen-activated protein kinase kinase 2 (Homo sapiens) (UniProt P36507); assay: Inhibition of full length human MEK2 assessed as enzyme activity at 10 uM by KINOMEScan assay; design: scale not given: the % may be the effect or the level left; procedure, shortened: as §1
Chain of Dual specificity mitogen-activated protein kinase kinase 2 (Homo sapiens) (P36507 whole entry, the tested form may be a part): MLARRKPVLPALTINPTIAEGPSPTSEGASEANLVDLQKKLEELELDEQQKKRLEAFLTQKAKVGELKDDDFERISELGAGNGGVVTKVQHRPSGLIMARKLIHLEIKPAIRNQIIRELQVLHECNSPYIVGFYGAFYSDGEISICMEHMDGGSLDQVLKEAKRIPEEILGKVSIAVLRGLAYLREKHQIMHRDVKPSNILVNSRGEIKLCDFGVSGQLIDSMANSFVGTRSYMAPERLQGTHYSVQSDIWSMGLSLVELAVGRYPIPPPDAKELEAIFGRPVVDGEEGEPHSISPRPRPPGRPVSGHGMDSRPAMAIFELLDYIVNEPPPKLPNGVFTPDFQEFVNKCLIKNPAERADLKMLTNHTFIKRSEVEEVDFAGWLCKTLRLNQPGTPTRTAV

[17] = biological target: Serine/threonine-protein kinase PAK 1 (Homo sapiens) (UniProt Q13153); assay: Inhibition of human PAK1 (149 to 545 amino acid residues) expressed in bacterial system assessed as enzyme activity at 10 uM by KINOMEScan assay; design: scale not given: the % may be the effect or the level left; procedure, shortened: as §1
[18] = biological target: Cyclin-dependent kinase 16 (Homo sapiens) (UniProt Q00536); assay: Inhibition of human PCTK1 (160 to 474 amino acid residues) assessed as enzyme activity at 10 uM by KINOMEScan assay; design: scale not given: the % may be the effect or the level left; procedure, shortened: as §2
Chain of Cyclin-dependent kinase 16 (Homo sapiens) (Q00536 whole entry, the tested form may be a part, canonical isoform): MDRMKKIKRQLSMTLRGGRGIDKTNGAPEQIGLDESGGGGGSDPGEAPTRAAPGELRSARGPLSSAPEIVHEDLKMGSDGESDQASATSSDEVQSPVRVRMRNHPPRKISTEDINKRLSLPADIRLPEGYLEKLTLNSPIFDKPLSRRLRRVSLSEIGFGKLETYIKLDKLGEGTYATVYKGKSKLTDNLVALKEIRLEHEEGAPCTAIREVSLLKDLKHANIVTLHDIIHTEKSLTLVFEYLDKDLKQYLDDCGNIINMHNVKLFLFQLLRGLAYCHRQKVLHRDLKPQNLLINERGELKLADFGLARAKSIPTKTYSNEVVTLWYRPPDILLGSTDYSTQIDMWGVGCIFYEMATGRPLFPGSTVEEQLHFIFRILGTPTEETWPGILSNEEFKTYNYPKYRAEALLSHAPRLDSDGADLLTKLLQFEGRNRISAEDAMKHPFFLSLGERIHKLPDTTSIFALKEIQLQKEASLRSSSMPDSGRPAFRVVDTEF

[19] = biological target: Phosphatidylinositol 4,5-bisphosphate 3-kinase catalytic subunit alpha isoform (Homo sapiens) (UniProt P42336); assay: Inhibition of human PIK3CA (108 to 1068 amino acid residues) assessed as enzyme activity at 10 uM by KINOMEScan assay; design: scale not given: the % may be the effect or the level left
Chain of Phosphatidylinositol 4,5-bisphosphate 3-kinase catalytic subunit alpha isoform (Homo sapiens) (P42336 whole entry, the tested form may be a part, canonical isoform): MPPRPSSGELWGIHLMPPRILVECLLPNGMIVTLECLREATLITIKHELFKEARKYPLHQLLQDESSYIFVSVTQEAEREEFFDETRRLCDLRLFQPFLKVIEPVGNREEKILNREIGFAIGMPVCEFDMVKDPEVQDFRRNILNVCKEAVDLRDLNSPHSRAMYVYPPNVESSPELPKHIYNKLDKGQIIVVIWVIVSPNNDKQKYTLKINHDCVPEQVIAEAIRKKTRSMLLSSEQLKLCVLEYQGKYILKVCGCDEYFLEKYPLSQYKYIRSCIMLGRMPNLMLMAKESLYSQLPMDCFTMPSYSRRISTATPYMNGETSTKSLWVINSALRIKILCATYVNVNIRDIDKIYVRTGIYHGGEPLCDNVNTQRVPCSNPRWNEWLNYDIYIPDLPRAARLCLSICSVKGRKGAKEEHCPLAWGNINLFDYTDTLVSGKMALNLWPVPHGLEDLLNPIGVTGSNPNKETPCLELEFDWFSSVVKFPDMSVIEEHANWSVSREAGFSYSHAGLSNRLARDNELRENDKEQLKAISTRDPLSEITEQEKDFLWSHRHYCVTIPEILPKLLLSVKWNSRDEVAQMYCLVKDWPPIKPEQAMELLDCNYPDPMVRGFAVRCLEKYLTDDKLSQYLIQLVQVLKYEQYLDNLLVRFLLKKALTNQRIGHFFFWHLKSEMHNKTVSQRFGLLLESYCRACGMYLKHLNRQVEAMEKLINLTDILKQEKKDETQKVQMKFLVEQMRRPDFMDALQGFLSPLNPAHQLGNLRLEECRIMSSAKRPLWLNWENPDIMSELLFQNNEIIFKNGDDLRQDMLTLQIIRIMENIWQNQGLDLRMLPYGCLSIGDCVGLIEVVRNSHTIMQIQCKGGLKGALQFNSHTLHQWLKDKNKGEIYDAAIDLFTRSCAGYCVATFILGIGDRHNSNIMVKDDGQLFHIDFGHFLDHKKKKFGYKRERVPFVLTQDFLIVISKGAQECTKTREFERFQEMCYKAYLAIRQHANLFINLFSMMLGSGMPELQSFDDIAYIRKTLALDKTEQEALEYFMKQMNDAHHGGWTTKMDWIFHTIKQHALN
Procedure, shortened: (§3)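 Single-concentration competition binding screen (KINOMEscan) across a 100-kinase panel at 10 μM. Primary binding read-out is reported as % of control: (test signal − positive-control signal)/(negative-control signal − positive-control signal) × 100. Lower values indicate stronger binding.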

[20] = biological target: Serine/threonine-protein kinase PLK3 (Homo sapiens) (UniProt Q9H4B4); assay: Inhibition of human PLK3 (42 to 334 amino acid residues) assessed as enzyme activity at 10 uM by KINOMEScan assay; design: scale not given: the % may be the effect or the level left; procedure, shortened: as §3
[21] = biological target: Rho-associated protein kinase 2 (Homo sapiens) (UniProt O75116); assay: Inhibition of human ROCK2 (1 to 431 amino acid residues) assessed as enzyme activity at 10 uM by KINOMEScan assay; design: scale not given: the % may be the effect or the level left; procedure, shortened: as §3
Chain of Rho-associated protein kinase 2 (Homo sapiens) (O75116 whole entry, looked up, the tested form may be a part): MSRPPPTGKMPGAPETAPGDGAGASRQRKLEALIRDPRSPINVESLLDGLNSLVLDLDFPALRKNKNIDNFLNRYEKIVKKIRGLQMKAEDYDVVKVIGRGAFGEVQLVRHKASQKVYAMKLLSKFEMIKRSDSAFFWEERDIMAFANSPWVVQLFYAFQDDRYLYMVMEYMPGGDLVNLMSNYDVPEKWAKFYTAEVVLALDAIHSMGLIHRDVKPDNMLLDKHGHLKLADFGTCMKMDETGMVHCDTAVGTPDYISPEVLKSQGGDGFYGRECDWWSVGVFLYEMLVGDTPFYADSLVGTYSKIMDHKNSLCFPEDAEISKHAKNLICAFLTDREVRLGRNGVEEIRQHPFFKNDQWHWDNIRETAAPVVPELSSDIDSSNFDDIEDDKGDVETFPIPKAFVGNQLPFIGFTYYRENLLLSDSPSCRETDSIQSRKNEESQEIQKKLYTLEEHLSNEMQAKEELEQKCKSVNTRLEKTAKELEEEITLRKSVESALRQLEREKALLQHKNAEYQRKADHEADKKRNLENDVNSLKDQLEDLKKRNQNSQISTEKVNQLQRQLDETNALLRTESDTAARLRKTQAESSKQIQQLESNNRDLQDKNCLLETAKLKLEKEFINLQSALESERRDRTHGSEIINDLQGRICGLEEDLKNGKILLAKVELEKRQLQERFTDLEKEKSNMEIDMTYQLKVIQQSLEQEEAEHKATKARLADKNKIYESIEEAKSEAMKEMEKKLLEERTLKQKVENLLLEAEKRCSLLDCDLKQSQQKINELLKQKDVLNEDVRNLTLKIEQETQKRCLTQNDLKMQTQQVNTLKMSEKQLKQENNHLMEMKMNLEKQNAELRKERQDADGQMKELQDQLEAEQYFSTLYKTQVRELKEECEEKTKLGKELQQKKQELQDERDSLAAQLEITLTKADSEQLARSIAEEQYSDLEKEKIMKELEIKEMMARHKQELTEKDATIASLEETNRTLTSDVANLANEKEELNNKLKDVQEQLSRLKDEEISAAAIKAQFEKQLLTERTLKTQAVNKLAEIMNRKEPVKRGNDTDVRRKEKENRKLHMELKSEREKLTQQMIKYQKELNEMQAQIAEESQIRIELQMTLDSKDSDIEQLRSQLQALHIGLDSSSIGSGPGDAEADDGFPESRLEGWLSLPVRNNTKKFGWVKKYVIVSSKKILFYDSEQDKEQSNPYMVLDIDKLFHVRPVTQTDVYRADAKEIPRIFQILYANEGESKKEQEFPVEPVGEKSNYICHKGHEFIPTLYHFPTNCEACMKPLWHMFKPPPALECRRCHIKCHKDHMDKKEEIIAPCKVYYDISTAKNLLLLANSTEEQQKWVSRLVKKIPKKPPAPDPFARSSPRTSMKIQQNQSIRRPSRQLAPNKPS

[22] = biological target: NUAK family SNF1-like kinase 2 (Homo sapiens) (UniProt Q9H093); assay: Inhibition of human SNARK (22 to 333 amino acid residues) assessed as enzyme activity at 10 uM by KINOMEScan assay; design: scale not given: the % may be the effect or the level left; procedure, shortened: as §3
[23] = biological target: SRSF protein kinase 3 (Homo sapiens) (UniProt Q9UPE1); assay: Inhibition of human SRPK3 (41 to 567 amino acid residues) expressed in bacterial system assessed as enzyme activity at 10 uM by KINOMEScan assay; design: scale not given: the % may be the effect or the level left; procedure, shortened: as §3
[24] = biological target: T1, Serine/threonine-protein kinase pim-1 (Homo sapiens, UniProt P11309); assay: Inhibition of recombinant human Pim1
[25] = biological target: Testis-specific serine/threonine-protein kinase 1 (Homo sapiens) (UniProt Q9BXA7); assay: Inhibition of full length human TSSK1B expressed in bacterial system assessed as enzyme activity at 10 uM by KINOMEScan assay; design: scale not given: the % may be the effect or the level left; procedure, shortened: as §1
[26] = biological target: Casein kinase II (Homo sapiens) (UniProt P67870+P68400+P19784); assay: Share of MOE computational kinase hits for CK2
[27] = biological target: T1, Serine/threonine-protein kinase pim-1; assay: Share of MOE computational kinase hits for Pim family
Target sequence in this assay (P11309 whole entry, looked up): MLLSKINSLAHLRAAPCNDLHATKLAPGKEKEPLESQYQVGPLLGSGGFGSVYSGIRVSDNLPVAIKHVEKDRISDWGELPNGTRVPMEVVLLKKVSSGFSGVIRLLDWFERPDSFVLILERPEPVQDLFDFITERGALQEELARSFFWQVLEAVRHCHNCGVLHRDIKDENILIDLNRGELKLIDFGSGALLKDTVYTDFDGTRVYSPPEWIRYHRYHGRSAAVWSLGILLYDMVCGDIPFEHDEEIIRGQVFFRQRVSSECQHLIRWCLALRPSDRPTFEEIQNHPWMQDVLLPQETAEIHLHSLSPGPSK

Structure (SMILES): O=C1C2=C(C(=O)c3c(O)ccc(O)c31)[C@@H](O)[C@@H](O)[C@@H](O)C2
- Activity [1]: 96%
- Activity [2]: 100%
- Activity [3]: 72%
- Activity [4]: 60%
- Activity [5]: 88%
- Activity [6]: 100%
- Activity [7]: 30%
- Activity [8]: 84%
- Activity [9]: 85%
- Activity [10]: 91%
- Activity [11]: 94%
- Activity [12]: 76%
- Activity [13]: 86%
- Activity [14]: 100%
- Activity [15]: 100%
- Activity [16]: 96%
- Activity [17]: 93%
- Activity [18]: 100%
- Activity [19]: 99%
- Activity [20]: 54%
- Activity [21]: 77%
- Activity [22]: 90%
- Activity [23]: 93%
- IC50 [24]: 19.2 µM
- Activity [25]: 89%
- % of MOE kinase hits [26]: 43%
- % of MOE kinase hits [27]: 29%
